Measurements gathered from unrelated publications.
Protocols differ between the studies behind these lines.
D14: D14 (Arabidopsis thaliana, UniProt Q9SQR3)
AMY2: Pancreatic alpha-amylase (AMY2, Sus scrofa, UniProt P00690)

| Structure (SMILES) | target | effect on | action | technique | concentration | endpoint | result |
| --- | --- | --- | --- | --- | --- | --- | --- |
| CC1=C(/C=C/C(C)=C/C=O)C(C)(C)CCC1 | D14 | thermal stability | – | DSF | 100 µM | ΔTm | -9.02 °C |
| O=C1C[C@@H](c2ccccc2)Oc2cc(O)cc(O)c21 | AMY2 | enzyme activity | inhibitor | – | 50 µM | inhibition | 25.2% |
| Cc1cc(O)c(-c2ccc([C@@H](C)CN(C)C)cc2)c2c1[nH]c(=O)c1sccc12 | Ribosomal protein S6 kinase alpha-1, C-terminal kinase domain (RPS6KA1, Homo sapiens, UniProt Q15418) | enzyme activity | inhibitor | – | 0.1 µM | inhibition | -4.95% |
| C1=C/COCc2cc(ccc2OCCN2CCCC2)Nc2nccc(n2)-c2cccc(c2)COC/1 | MAP kinase-activated protein kinase 5 (MAPKAPK5, Homo sapiens, UniProt Q8IW41) | binding | – | – | 0.1 µM | remaining binding | 75% |
| O=C1C[C@@H](c2ccc(O)cc2)Oc2cc(O)cc(O)c21 | AMY2 | enzyme activity | inhibitor | – | 50 µM | inhibition | 33.3% |
| CCCCC(=O)Nc1ccc(-c2ccc3ncn(CCC)c(=O)c3c2)cn1 | Tyrosine-protein kinase Fer (FER, Homo sapiens, UniProt P16591) | binding | – | competition with immobilised ligand | 0.5 µM | remaining binding | 100% |
| CC1=C(/C=C/C(C)=C/C=O)C(C)(C)C[C@H](O)C1 | D14 | thermal stability | – | DSF | 50 µM | ΔTm | -3.04 °C |
| O=c1cc(-c2ccc(O)cc2)oc2cc(O)cc(O)c12 | AMY2 | enzyme activity | inhibitor | – | 50 µM | inhibition | 87.5% |
| C#Cc1cc(-c2cc(Nc3nc(N[C@@H](C)c4ccc(F)cn4)ncc3Cl)n[nH]2)ccc1C=O | Ribosomal protein S6 kinase alpha-1 (RPS6KA1, Homo sapiens, UniProt Q15418) | enzyme activity | inhibitor | – | 0.2 µM | inhibition | 56.8% |
| CC1=CC(O/C=C2/C(=O)OC3c4ccccc4CC23)OC1=O (racemic) | D14 | thermal stability | – | DSF | 10 µM | ΔTm | -7.04 °C |
